Laboratory results reported in ChEMBL document CHEMBL1131465, “Design, synthesis, and biological evaluation of conformationally constrained aci-reductone mimics of arachidonic acid” (J Med Chem, 1998).

How the values were obtained:
[1] = molecular target: T1, Polyunsaturated fatty acid 5-lipoxygenase (Rattus norvegicus) (UniProt P12527); experiment: Inhibition of 5-lipoxygenase of rat basophilic leukemia cells at 30 uM; type: cell-based; details: RBL-1
T1 sequence (whole entry): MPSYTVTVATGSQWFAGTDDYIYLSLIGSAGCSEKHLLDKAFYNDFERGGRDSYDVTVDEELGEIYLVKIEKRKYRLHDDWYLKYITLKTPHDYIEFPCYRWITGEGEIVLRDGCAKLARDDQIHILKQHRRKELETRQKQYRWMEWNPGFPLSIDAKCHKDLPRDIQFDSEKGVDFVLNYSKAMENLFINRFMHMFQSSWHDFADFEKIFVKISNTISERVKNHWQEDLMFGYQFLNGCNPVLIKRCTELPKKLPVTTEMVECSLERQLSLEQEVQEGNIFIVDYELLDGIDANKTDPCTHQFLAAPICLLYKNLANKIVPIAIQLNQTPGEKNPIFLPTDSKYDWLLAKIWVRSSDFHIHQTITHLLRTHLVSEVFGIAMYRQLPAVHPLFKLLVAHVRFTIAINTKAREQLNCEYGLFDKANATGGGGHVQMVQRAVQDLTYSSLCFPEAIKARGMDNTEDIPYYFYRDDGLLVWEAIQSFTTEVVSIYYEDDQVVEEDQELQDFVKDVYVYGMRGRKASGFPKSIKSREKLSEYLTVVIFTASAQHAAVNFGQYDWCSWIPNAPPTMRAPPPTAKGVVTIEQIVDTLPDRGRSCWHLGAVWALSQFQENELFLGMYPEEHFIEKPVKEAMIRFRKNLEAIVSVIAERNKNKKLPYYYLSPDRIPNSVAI
Method in brief: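 5-LO source was a crude enzyme preparation from broken rat basophilic leukemia (RBL-1) cells. Compounds were screened at a single concentration of 30 µM, and results are reported as percent inhibition.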

[2] = species: Cavia porcellus; experiment: (§1) Inhibition of CCl4 induced lipid peroxidation (LPO) of guinea pig hepatic microsomes at 300 uM concentration; type: functional; details: Liver
Method in brief: (§2)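 Lipid peroxidation of polyunsaturated fatty acids in guinea pig liver microsomes was induced with CCl₄. Test compounds were used at 300 µM. Malondialdehyde (MDA) formation was quantified spectrophotometrically, and results are reported as percent inhibition.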

[3] = molecular target: T2, Prostaglandin G/H synthase 1 (Ovis aries) (UniProt P05979); experiment: Inhibition of Prostaglandin G/H synthase 1 isolated from ram (sheep) seminal vesicle at 300 uM; type: tissue-based
T2 sequence (whole entry): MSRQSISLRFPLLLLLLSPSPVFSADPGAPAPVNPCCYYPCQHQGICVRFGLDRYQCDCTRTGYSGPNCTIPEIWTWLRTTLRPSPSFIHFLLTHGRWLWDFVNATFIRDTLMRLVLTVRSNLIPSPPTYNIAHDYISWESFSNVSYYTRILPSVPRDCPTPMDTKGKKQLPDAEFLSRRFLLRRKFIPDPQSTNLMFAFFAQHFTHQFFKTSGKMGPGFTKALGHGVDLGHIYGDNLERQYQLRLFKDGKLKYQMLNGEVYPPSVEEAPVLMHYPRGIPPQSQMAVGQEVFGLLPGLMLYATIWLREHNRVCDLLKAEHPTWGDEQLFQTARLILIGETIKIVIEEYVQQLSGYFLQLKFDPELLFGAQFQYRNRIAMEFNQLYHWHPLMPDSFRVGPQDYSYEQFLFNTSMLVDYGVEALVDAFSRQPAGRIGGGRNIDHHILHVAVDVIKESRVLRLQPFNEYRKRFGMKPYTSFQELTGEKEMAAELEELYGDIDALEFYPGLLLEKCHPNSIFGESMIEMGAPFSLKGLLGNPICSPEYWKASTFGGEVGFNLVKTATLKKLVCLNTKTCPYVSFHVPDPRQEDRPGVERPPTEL

[4] = molecular target: T3, Prostaglandin G/H synthase 2 (Ovis aries) (UniProt P79208); experiment: Inhibition of Prostaglandin G/H synthase 2 from sheep placenta at 300 uM
T3 sequence (whole entry): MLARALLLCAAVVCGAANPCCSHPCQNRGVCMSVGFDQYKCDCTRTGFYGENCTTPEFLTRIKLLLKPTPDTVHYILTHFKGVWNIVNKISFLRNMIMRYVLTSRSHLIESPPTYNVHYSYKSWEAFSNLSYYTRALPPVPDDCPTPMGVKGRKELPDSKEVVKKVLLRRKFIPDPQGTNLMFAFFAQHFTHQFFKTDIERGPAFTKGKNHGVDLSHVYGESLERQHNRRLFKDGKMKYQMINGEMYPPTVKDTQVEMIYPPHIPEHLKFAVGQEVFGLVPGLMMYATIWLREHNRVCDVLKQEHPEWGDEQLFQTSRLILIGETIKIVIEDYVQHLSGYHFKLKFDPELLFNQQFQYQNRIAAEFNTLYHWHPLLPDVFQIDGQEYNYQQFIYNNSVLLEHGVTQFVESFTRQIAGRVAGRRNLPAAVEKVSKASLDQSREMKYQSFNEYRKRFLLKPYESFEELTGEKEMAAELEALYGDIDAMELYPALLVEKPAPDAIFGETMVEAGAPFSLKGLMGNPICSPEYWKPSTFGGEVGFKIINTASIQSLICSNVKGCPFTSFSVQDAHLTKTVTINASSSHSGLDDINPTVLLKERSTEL

[5] = molecular target: T4, Polyunsaturated fatty acid 5-lipoxygenase (Rattus norvegicus, UniProt P12527); experiment: Inhibitory activity against 5-lipoxygenase obtained from rat basophilic leukemia cells
T4 sequence (P12527 whole entry): T1 sequence (whole entry)
Method in brief: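 IC50 was determined against 5-LO in a broken RBL-1 cell assay, using a crude enzyme preparation from rat basophilic leukemia cells.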

[6] = species: Cavia porcellus; experiment: as §1; type: functional; details: Liver; method in brief: as §2; remark: listed apart in the source

inhibition [1] [%] | inhibition [3] [%] | inhibition [4] [%] | IC50 [5] [nM] | IC50 [6] [nM] | SMILES | inhibition [2] [%]
30 | 25 | 12 | – | – | CCCS(=O)(=O)Cc1ccccc1C#CCCC1OC(O)=C(O)C1=O (stereo unspecified) | 60
100 | – | – | 160 | – | O=C1C(O)=C(O)OC1CCC#Cc1ccc(Cc2ccc(F)cc2)s1 (stereo unspecified) | –
0 | 76 | 0 | – | – | CC(=O)Oc1ccccc1C(=O)O | 4
43 | 8 | 18 | – | – | Cc1ccccc1C#CCCC1OC(O)=C(O)C1=O (stereo unspecified) | 59
81 | 8 | 23 | – | – | CCCCS(=O)(=O)Nc1ccccc1C#CCCC1OC(O)=C(O)C1=O (stereo unspecified) | 75
81 | 55 | 28 | 400 | – | CCC/C=C\Cc1ccccc1C#CCCC1OC(O)=C(O)C1=O (stereo unspecified) | 72
82 | 38 | 20 | – | – | CCCSCc1ccccc1C#CCCC1OC(O)=C(O)C1=O (stereo unspecified) | 72
100 | 25 | 15 | 300 | – | O=C1C(O)=C(O)OC1CCC#Cc1ccccc1CSc1ccccc1 (stereo unspecified) | 61
58 | 5 | 13 | – | – | O=C1C(O)=C(O)OC1CCC#Cc1ccccc1 (stereo unspecified) | 62
– | – | – | 23 | – | C[C@H](C#Cc1ccc(Cc2ccc(F)cc2)s1)N(O)C(N)=O [ATRELEUTON] | –
90 | 67 | 45 | – | – | CCCCCSCc1ccccc1C#CCCC1OC(O)=C(O)C1=O (stereo unspecified) | 62
– | – | – | – | 280000 | Cc1c(C)c2c(c(C)c1O)CC[C@@](C)(CCC[C@H](C)CCC[C@H](C)CCCC(C)C)O2 [ALPHA-TOCOPHEROL] | –
99 | 37 | 28 | – | – | CCC/C=C\Cc1ccccc1/C=C\CCC1OC(O)=C(O)C1=O (stereo unspecified) | 68
